Experimental data reported in ChEMBL document CHEMBL1125676, “Synthesis and structure-activity studies of alkyl-substituted gamma-butyrolactones and gamma-thiobutyrolactones: ligands for the picrotoxin receptor” (J Med Chem, 1991).

How the values were obtained:
[1] = organism: Mus musculus; assay: Anticonvulsant activity in mice by inhibition of pentylenetetrazole induced seizures.; format: functional
[2] = molecular target: GABA-A receptor; anion channel; assay: Binding affinity to picrotoxin site of Gamma-aminobutyric acid receptor using [35S]TBPS as radioligand; format: protein-complex assay, Rattus norvegicus
Method in brief: (§1)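 Rat cerebral cortex membranes (female Sprague–Dawley) washed and held in 50 mM Tris-citrate pH 7.5. [35S]TBPS at 2 nM final, in NaBr. Incubated in triplicate for 90 min at 25 °C, then filtered and scintillation counted. Nonspecific binding with 10 μM TBPS or 100 μM picrotoxinin. IC50 by log probit from ≥5 concentrations; mean ± SEM of three experiments.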

[3] = organism: Mus musculus; assay: Anticonvulsant activity in mice by maximal electroshock test.; format: functional
Method in brief: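 Maximal electroshock applied through corneal electrodes after 0.9% NaCl drops on the eyes. Compound given ip in 30% polyethylene glycol (0.01 mL/g). Protection defined as no tonic hind-limb extension past 90°. ED50 from log probit analysis of dose–response data.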

[4] = system: Mus musculus; assay: Concentration of brain at 10 min was determined after the compound was administered intraperitoneally at a dose 259 mg/kg in mice; format: functional; conditions: route intraperitoneal
Method in brief: (§2)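 Female CF-1 mice dosed ip and decapitated at the set time, n = 3. Cerebral cortex frozen and homogenized at 4 °C in chloroform:methanol 2:1 with an internal standard. Lower phase analysed by capillary GC-FID with splitless injection. Concentration taken from the ratio to the internal standard, corrected for detector response and wet weight. Mean ± SEM.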

[5] = system: Mus musculus; assay: Concentration of brain at 5 min was determined after the compound was administered intraperitoneally at a dose 259 mg/kg in mice; format: functional; conditions: route intraperitoneal; method in brief: as §2
[6] = system: Mus musculus; assay: Concentration of brain at 40 min was determined after the compound was administered intraperitoneally at a dose 259 mg/kg in mice; format: functional; conditions: route intraperitoneal
[7] = system: Mus musculus; assay: Concentration of brain at 30 min was determined after the compound was administered intraperitoneally at a dose 259 mg/kg in mice; format: functional; conditions: route intraperitoneal; method in brief: as §2
[8] = Neurotoxic effects by rotarod test in mice.; format: ADME, organism-based; conditions: mouse, in vivo
Method in brief: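 Rotorod test in mice after ip dosing in 30% polyethylene glycol (0.01 mL/g). TD50 from log probit analysis of dose–response data.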

[9] = system: Mus musculus; assay: Concentration of brain at 20 min was determined after the compound was administered intraperitoneally at a dose 259 mg/kg in mice; format: functional; conditions: route intraperitoneal; method in brief: as §2
[10] = molecular target: GABA-A receptor; anion channel; assay: Binding affinity to picrotoxin site of the Gamma-aminobutyric acid receptor was measured using [35S]TBPS as radioligand; format: protein-complex assay; method in brief: as §1
[11] = organism: Mus musculus; assay: Convulsant potency was determined by measuring the ability to produce seizures in mice; format: functional
Method in brief: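 Compound given ip in 30% polyethylene glycol (0.01 mL/g body weight). Mice observed for 30 min for seizure activity. Value is the CD50 for clonic convulsions, from log probit analysis; 95% fiducial limits given.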

Structure (SMILES)	ED50 [1] [mg/kg]	IC50 [2] [µM]	ED50 [3] [mg/kg]	TD50 [8] [mg/kg]	IC50 [10] [µM]	other results
CCC1(C)CCOC1=O (stereo not given)	259	2300	> 500	621	–	Brain concentration [4]: 1.83 mM; Brain concentration [5]: 2.97 mM; Brain concentration [6]: 0.88 mM; Brain concentration [7]: 1.21 mM; Brain concentration [9]: 1.35 mM
CC(C)C1COC(=O)C1 (stereo not given)	–	–	–	–	42000	CD50 [11]: 15 mg/kg
CCC1(CC)CCOC1=O	191	750	463	416	–	–
CCC1(C)COC(=O)C1 (stereo not given)	–	–	–	–	55000	CD50 [11]: 20 mg/kg
CC(C)C1CCSC1=O (stereo not given)	145	260	> 500	> 500	–	–
CCC1(C)CSC(=O)C1 (stereo not given)	–	–	–	–	–	CD50 [11]: 3.5 mg/kg
CC1CCSC1=O (stereo not given)	91	–	91	–	4400	–
CC(C)C1CCOC1=O (stereo not given)	150	–	> 400	> 400	2000	–
CC(C)(C)C1CCOC1=O (stereo not given)	145	990	375	> 500	–	–
CC(C)(C)C1COC(=O)C1 (stereo not given)	–	13000	–	–	–	CD50 [11]: 5.5 mg/kg
CC1(C)CCOC1=O	> 500	9200	> 500	> 500	–	–
CCC1(C)CCSC1=O (stereo not given)	–	–	–	–	330	–
CCC1(CC)CCSC1=O	104	–	374	285	260	–
CC1(C)CCSC1=O	208	–	369	220	920	–
CC(C)C1(C(C)C)CCOC1=O	137	–	–	–	220	–
CC(C)C1(C)CCOC1=O (stereo not given)	198	–	> 500	278	850	–
CC(C)(C)C1CCSC1=O (stereo not given)	244	–	> 500	> 500	190	–
CC(C)C1(C(C)C)CCSC1=O	> 500	–	> 500	> 500	74	–
CC(C)C1(C)CCSC1=O (stereo not given)	154	–	> 500	> 500	140	–
CCC1(C)CC(=O)OC1(C)C (stereo not given)	–	22000	–	–	–	CD50 [11]: 8.2 mg/kg
CCC1CCOC1=O (stereo not given)	> 500	8500	> 500	> 500	–	–
CC1CCOC1=O (stereo not given)	> 500	–	> 500	> 500	> 10000	–
CCC1CCSC1=O (stereo not given)	414	–	232	> 500	1500	–
